Measured values: ChEMBL document CHEMBL4118159, “Discovery of tetrahydroindazoles as a novel class of potent and in vivo efficacious gamma secretase modulators” (Bioorg Med Chem, 2018)

Assays:
[1] = target: Gamma-secretase; experiment: Modulation of gamma secretase in human H4 cells expressing human wild type APP assessed as inhibition of amyloid beta 42 production after 22 hrs by electrochemiluminescence assay; assay type: cell-based
How it was run: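 H4 cells overexpressing human APPwt, 10,000/well, were exposed to compound 22 h at 37°C, 5% CO2. Supernatant was diluted with medium on an MSD anti-Aβ42 plate and detected with S-tag 6E10 (1:50, 1 h). Read-out was electrochemiluminescence.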

[2] = Apparent permeability from apical to basolateral side in MDCK cells expressing human MDR1 at 1 uM at pH 7.4; assay type: ADME, cell-based, Canis lupus familiaris; details: dog, MDCK-MDR1, pH 7.4
How it was run: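 MDCK-MDR1 monolayers; transport measured apical-to-basal and basal-to-apical at pH 7.4, 37°C, starting from 1 µM in the donor compartment; apparent permeability coefficients derived.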

[3] = Drug uptake in Han Wistar rat plasma at 10 umol/kg, po administered via gavage measured 3 hrs post dose by LC/MS/MS analysis; assay type: ADME, organism-based
How it was run: (§1)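 Fasted female Han Wistar rats were dosed by oral gavage as a Natrosol suspension. Animals were sacrificed 3 h later and plasma and tissues collected and frozen. Concentrations were measured by LC/MS/MS after acetonitrile precipitation.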

[4] = Modulation of gamma secretase in rat E18 cells assessed as inhibition of amyloid beta 42 production after 22 hrs by electrochemiluminescence assay; assay type: cell-based
[5] = Mean residence time in Han Wistar rat at 1 umol/kg, iv administered as bolus by LC/MS/MS analysis; assay type: ADME, organism-based; details: in vivo
How it was run: (§2)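 Female fed Han Wistar rats received the compound as an i.v. solution. Blood was sampled at several time points and EDTA plasma prepared. Plasma levels were quantified by LC/MS/MS after acetonitrile precipitation, and PK parameters were calculated by non-compartmental analysis.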

[6] = Clearance in Han Wistar rat at 1 umol/kg, iv administered as bolus by LC/MS/MS analysis; assay type: ADME, organism-based; details: in vivo; how it was run: as §2
[7] = Volume of distribution at steady state in Han Wistar rat at 1 umol/kg, iv administered as bolus by LC/MS/MS analysis; assay type: ADME, organism-based; details: in vivo, read-out: Vdss; how it was run: as §2
[8] = Drug uptake in Han Wistar rat brain at 10 umol/kg, po administered via gavage measured 3 hrs post dose by LC/MS/MS analysis; assay type: ADME, organism-based; details: read-out: Drug uptake; how it was run: as §1
[9] = target: T1, Cytochrome P450 2C8 (Homo sapiens, UniProt P10632); experiment: Inhibition of CYP2C8 in human liver microsomes in presence of NADPH by LC-MS/MS analysis; assay type: ADME
T1 sequence (P10632 whole entry): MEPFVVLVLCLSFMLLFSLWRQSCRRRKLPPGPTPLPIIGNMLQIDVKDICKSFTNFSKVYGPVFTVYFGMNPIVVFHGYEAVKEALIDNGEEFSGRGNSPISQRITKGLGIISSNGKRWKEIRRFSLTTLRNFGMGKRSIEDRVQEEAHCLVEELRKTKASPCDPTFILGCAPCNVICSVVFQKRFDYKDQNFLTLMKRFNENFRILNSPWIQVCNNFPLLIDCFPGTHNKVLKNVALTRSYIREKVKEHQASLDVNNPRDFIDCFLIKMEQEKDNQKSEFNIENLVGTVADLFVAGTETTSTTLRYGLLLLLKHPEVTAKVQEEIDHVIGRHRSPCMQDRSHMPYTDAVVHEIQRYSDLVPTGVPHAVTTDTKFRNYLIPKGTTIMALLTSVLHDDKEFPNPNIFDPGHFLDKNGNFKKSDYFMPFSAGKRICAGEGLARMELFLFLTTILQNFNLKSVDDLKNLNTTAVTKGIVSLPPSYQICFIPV

[10] = Unbound brain concentration in rat brain at 30 mg/kg, po measured after 3 hrs by LC/MS/MS analysis; assay type: ADME, organism-based; details: in vivo
How it was run: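 Unbound brain concentration estimated from unbound plasma exposure 3 h after oral dosing, assuming equal plasma–brain distribution. Plasma sampled after dosing in 0.5% Natrosol/0.01% Tween 80 and quantified by LC/MS/MS.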

[11] = target: Cytochrome P450 2C9 (Homo sapiens, UniProt P11712); experiment: Inhibition of CYP2C9 in human liver microsomes using diclofenac as substrate in presence of NADPH by LC-MS/MS analysis; assay type: ADME
Sequence of Cytochrome P450 2C9 (P11712 whole entry): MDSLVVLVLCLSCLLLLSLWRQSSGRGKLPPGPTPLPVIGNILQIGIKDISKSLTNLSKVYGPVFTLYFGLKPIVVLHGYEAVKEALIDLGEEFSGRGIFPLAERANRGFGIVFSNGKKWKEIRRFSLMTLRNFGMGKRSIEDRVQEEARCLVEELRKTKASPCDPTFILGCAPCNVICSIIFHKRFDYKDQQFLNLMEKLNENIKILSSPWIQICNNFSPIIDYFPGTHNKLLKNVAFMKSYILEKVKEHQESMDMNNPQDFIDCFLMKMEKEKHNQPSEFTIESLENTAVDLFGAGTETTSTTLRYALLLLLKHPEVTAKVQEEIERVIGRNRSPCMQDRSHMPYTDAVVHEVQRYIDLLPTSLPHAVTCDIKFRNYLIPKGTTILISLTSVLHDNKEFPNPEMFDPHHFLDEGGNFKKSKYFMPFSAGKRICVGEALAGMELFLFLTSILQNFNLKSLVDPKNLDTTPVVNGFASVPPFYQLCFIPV
How it was run: (§3)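 Human pooled liver microsomes (0.1 mg/ml) at 37°C in 0.1 M Tris with 5 mM MgCl2. Substrates were dextromethorphan 7 µM (2D6), diclofenac 4 µM (2C9), (S)-mephenytoin 30 µM (2C19) and testosterone 60 µM (3A4). Test compound ran at five concentrations. Reactions were started with 1 mM NADPH and stopped by cooling to 8°C plus acetonitrile. Metabolite was read by LC-MS/MS against an isotope internal standard, relative to no-compound control.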

[12] = test system: Rattus norvegicus; experiment: In vivo modulation of gamma secretase in rat brain homogenate assessed as decrease in amyloid beta 42 levels at 25 mg/kg, po measured after 3 hrs by electrochemiluminescence assay relative to control; assay type: functional; parameters: scale not given: the % may be the effect or the level left
How it was run: (§4)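 Rats dosed orally with compound in 0.5% Natrosol/0.01% Tween 80, then anesthetized (Ketavet, Inactin i.p.) and decapitated 3 h later. Brain slices were homogenized in 20 mM Tris pH 8.5 + 0.2% Triton X-100 (5-fold v/w) and spun 1 h at 210,000 x g, 4°C. Aβ42 in the supernatant was read by MSD electrochemiluminescence with S-tag 4G8 detection.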

[13] = target: T2, hERG (KCNH2) (Homo sapiens, UniProt Q12809); experiment: Inhibition of human ERG at 1 uM by patch clamp assay relative to control
T2 sequence (Q12809 whole entry): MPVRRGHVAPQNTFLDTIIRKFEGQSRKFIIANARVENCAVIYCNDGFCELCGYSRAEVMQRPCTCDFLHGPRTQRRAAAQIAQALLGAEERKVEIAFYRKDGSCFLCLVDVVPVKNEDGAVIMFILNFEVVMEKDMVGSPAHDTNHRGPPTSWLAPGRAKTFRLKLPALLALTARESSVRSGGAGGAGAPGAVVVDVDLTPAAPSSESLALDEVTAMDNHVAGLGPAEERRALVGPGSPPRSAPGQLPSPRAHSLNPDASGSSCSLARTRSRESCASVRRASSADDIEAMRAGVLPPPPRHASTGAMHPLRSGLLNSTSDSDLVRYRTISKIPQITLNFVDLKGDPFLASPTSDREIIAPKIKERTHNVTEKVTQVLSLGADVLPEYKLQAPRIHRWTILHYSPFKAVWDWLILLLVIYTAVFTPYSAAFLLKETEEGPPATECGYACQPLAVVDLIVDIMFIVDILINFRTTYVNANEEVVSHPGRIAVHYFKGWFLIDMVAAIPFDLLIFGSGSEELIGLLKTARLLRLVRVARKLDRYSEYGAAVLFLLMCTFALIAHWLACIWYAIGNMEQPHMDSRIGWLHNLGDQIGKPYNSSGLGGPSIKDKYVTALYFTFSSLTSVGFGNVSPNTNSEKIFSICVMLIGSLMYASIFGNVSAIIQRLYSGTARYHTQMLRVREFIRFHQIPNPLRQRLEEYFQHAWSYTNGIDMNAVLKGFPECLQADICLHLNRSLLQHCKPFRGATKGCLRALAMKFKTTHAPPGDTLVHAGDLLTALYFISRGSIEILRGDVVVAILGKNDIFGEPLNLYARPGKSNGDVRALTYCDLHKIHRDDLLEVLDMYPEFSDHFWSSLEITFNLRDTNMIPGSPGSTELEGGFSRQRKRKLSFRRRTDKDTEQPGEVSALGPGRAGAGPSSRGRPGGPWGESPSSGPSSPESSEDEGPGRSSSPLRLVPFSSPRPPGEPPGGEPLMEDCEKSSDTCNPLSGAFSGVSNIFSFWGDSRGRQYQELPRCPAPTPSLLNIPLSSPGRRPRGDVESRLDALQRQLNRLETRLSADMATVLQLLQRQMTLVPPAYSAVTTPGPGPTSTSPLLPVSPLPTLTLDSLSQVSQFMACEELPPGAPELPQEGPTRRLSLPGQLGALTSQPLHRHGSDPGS

[14] = test system: Rattus norvegicus; experiment: Decrease in total amyloid beta 42 levels in rat brain homogenate at 30 mg/kg, po measured after 3 hrs by electrochemiluminescence assay relative to control; parameters: scale not given: the % may be the effect or the level left; details: in vivo
[15] = target: Cytochrome P450 2C19 (Homo sapiens, UniProt P33261); experiment: Inhibition of CYP2C19 in human liver microsomes using (S)-mephenytoin as substrate in presence of NADPH by LC-MS/MS analysis; assay type: ADME; how it was run: as §3
Sequence of Cytochrome P450 2C19 (P33261 whole entry): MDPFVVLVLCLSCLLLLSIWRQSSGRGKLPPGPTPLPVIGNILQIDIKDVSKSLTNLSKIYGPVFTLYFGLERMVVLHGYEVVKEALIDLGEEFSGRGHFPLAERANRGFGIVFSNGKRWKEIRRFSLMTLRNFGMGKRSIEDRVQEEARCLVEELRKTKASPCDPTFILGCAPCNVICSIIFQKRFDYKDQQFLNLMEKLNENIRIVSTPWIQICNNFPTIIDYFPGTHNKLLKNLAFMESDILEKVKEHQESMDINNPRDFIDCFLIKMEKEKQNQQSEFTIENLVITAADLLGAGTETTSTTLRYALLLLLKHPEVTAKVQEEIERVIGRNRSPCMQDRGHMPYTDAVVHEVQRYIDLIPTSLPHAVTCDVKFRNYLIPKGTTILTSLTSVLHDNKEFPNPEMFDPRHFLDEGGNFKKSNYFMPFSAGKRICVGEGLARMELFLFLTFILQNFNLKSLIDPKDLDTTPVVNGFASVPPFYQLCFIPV

[16] = target: Cytochrome P450 3A4 (Homo sapiens, UniProt P08684); experiment: Inhibition of CYP3A4 in human liver microsomes using testosterone as substrate in presence of NADPH by LC-MS/MS analysis; assay type: ADME; how it was run: as §3
Sequence of Cytochrome P450 3A4 (P08684 whole entry): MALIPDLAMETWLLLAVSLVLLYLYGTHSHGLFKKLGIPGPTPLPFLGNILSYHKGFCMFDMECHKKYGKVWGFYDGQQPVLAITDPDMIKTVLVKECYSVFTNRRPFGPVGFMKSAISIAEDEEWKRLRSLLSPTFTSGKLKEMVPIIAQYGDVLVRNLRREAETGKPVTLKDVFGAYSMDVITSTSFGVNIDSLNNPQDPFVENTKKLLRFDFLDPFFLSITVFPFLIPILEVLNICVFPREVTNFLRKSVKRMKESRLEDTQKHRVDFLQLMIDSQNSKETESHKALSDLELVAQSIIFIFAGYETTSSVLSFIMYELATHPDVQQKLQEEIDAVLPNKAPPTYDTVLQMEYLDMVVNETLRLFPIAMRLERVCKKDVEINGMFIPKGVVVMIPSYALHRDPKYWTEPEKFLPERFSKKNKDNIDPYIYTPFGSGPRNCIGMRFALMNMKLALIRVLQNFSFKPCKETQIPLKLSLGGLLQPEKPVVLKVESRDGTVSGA

[17] = Ratio of drug uptake in Han Wistar rat muscle to brain at 10 umol/kg, po administered via gavage measured 3 hrs post dose by LC/MS/MS analysis; assay type: ADME, organism-based; details: in vivo
How it was run: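 Fasted female Han Wistar rats given 10 µmol/kg orally; sacrificed 3 h post dose, tissues collected and frozen; samples acetonitrile-precipitated, supernatant diluted 1:100 and quantified by LC-ESI-MS/MS; muscle-to-brain concentration ratio.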

[18] = target: Gamma-secretase; experiment: Modulation of gamma-secretase in human E6 cells expressing HeLaTetON-NotchdeltaE-NLuc/CLuc-RBP assessed as notch cleavage after 16 hrs by bioluminescence assay; assay type: ADME, cell-based
[19] = Ratio of drug uptake in Han Wistar rat brain to plasma at 10 umol/kg, po administered via gavage measured 3 hrs post dose by LC/MS/MS analysis; assay type: ADME, organism-based; how it was run: as §1
[20] = Drug uptake in Han Wistar rat muscle at 10 umol/kg, po administered via gavage measured 3 hrs post dose by LC/MS/MS analysis; assay type: ADME, organism-based, Muscle tissue; details: read-out: Drug uptake; how it was run: as §1
[21] = Efflux ratio of apparent permeability from […] in MDCK cells expressing human MDR1 at 1 uM at pH 7.4; assay type: ADME, cell-based, Canis lupus familiaris; details: dog, pH 7.4, 1 µM
How it was run: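 MDCK-MDR1 monolayers, pH 7.4, 37°C; transport measured apical-to-basal and basal-to-apical from 1 µM initial donor concentration; apparent permeability coefficients derived for each direction, ratio taken.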

[22] = test system: Rattus norvegicus; experiment: Decrease in total amyloid beta levels in rat brain homogenate at 30 mg/kg, po measured after 3 hrs by electrochemiluminescence assay relative to control; parameters: scale not given: the % may be the effect or the level left; details: in vivo
[23] = target: T2, hERG (KCNH2); experiment: Inhibition of human ERG at 10 uM by patch clamp assay relative to control
[24] = test system: Rattus norvegicus; experiment: In vivo modulation of gamma secretase in rat brain homogenate assessed as decrease in amyloid beta 42 levels at 30 mg/kg, po measured after 3 hrs by electrochemiluminescence assay relative to control; assay type: functional; parameters: scale not given: the % may be the effect or the level left; how it was run: as §4
[25] = target: Cytochrome P450 2D6 (Homo sapiens, UniProt P10635); experiment: Inhibition of CYP2D6 in human liver microsomes using dextromethorphan as substrate in presence of NADPH by LC-MS/MS analysis; assay type: ADME; how it was run: as §3
Sequence of Cytochrome P450 2D6 (P10635 whole entry): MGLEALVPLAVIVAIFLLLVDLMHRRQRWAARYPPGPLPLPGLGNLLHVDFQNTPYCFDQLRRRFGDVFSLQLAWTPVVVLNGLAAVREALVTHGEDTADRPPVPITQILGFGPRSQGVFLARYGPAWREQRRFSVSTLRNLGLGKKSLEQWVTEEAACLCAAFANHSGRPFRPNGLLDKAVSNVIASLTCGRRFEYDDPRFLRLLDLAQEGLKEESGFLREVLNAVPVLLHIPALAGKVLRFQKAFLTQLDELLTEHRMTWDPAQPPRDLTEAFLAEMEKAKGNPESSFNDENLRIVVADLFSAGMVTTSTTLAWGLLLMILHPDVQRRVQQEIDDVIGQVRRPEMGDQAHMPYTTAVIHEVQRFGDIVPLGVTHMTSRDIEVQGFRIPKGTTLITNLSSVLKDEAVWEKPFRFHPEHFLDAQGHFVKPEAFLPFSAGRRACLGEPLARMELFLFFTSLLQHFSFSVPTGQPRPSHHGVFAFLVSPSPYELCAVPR

[26] = Protein binding in rat plasma at 1 uM after 5 hrs by equilibrium dialysis based LC-MS/MS analysis; assay type: ADME, cell-free; details: read-out: PPB (converted)
How it was run: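 Equilibrium dialysis: rat EDTA plasma spiked to 1 µM final, dialysed against PBS with dextran (pH 7.4) across a 5–10 kDa membrane. Run 5 h at 37°C; both sides analyzed by HPLC-MS/MS.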

Structure (SMILES): CCn1nc(Cl)c2c1CCC(Nc1nc3c(-c4ccc(F)cc4C)cccn3n1)C2 (centres undefined)
- IC50 [1]: 750 nM

Structure (SMILES): CCn1ncc2c1CC[C@@H](Nc1nc3c(-c4ccc(F)cc4C)cccn3n1)C2
- Papp A→B at 1 µM [2]: 78 ×10⁻⁶ cm/s
- concentration at 3 h [3]: 2680 nM
- IC50 [4]: 40 nM
- MRT [5]: 36 min
- clearance [6]: 40 mL/min/kg
- Vd [7]: 1.5 L/kg
- concentration at 3 h [8]: 2990 nM
- IC50 [9]: 9500 nM
- Cp(f) [10]: 30 nM
- IC50 [11]: 25000 nM
- Activity [12]: 53%
- inhibition at 1 µM [13]: 8%
- Activity [14]: 3%
- IC50 [15]: 36000 nM
- IC50 [16]: > 50000 nM
- Ratio [17]: 0.9
- IC50 [18]: > 30000 nM
- Kp at 3 h [19]: 1.1
- concentration at 3 h [20]: 2600 nM
- Ratio [21]: 0.7
- Activity [22]: 5%
- inhibition at 10 µM [23]: 39%
- Activity [24]: 47%
- IC50 [1]: 40 nM
- IC50 [25]: > 50000 nM
- fraction unbound at 5 h, 1 µM [26]: 0.012

Structure (SMILES): CCn1nnc2c1CCC(Nc1nc3c(-c4ccc(F)cc4C)cccn3n1)C2 (centres undefined)
- IC50 [1]: 2200 nM

Structure (SMILES): CCn1ncc2c1CCC(Nc1nc3c(-c4cccc(Cl)c4)cccn3n1)C2 (centres undefined)
- IC50 [1]: 40 nM

Structure (SMILES): CCn1ncc2c1CCC(Nc1nc3c(-c4ccc(OC)nc4)cccn3n1)C2 (centres undefined)
- IC50 [1]: 90 nM

Structure (SMILES): CCn1ncc2c1CCC(Nc1nc3c(-c4ccc(F)cc4C)cccn3n1)C2 (centres undefined)
- IC50 [1]: 70 nM

Structure (SMILES): CCc1nn(C)c2c1CCC(Nc1nc3c(-c4ccc(F)cc4C)cccn3n1)C2 (centres undefined)
- IC50 [1]: 3130 nM

Structure (SMILES): Cc1cc(F)ccc1-c1cccn2nc(NC3CCc4[nH]ncc4C3)nc12 (centres undefined)
- IC50 [1]: 4570 nM

Structure (SMILES): CCn1ncc2c1CCC(Nc1nc3c(-c4cccnc4)cccn3n1)C2 (centres undefined)
- IC50 [1]: 350 nM

Structure (SMILES): CCn1ncc2c1CCC(Nc1nc3c(-c4ccc(Cl)cc4)cccn3n1)C2 (centres undefined)
- IC50 [1]: 60 nM

Structure (SMILES): CCn1ncc2c1CCC(Nc1nc3c(-c4cnccc4OC)cccn3n1)C2 (centres undefined)
- IC50 [1]: 120 nM

Structure (SMILES): CCCCn1ncc2c1CCC(Nc1nc3c(-c4ccc(F)cc4C)cccn3n1)C2 (centres undefined)
- IC50 [1]: 2770 nM

Structure (SMILES): CCn1ncc2c1CC[C@H](Nc1nc3c(-c4ccc(F)c(Cl)c4)cccn3n1)C2
- IC50 [1]: 194 nM

Structure (SMILES): Cc1cc(F)ccc1-c1cccn2nc(NC3CCc4c(cnn4C)C3)nc12 (centres undefined)
- IC50 [1]: 380 nM

Structure (SMILES): Cc1cc(F)ccc1-c1cccn2nc(NC3CCc4cnn(C)c4C3)nc12 (centres undefined)
- IC50 [1]: > 30000 nM

Structure (SMILES): CCn1ncc2c1CCC(Nc1nc3c(-c4cccnc4C)cccn3n1)C2 (centres undefined)
- IC50 [1]: 680 nM

Structure (SMILES): CCn1ncc2c1CCC(Nc1nc3c(-c4cc(F)c(F)c(F)c4)cccn3n1)C2 (centres undefined)
- IC50 [1]: 30 nM

Structure (SMILES): CCn1ncc2c1CCC(Nc1nc3c(-c4ccc(N(C)C)nc4)cccn3n1)C2 (centres undefined)
- IC50 [1]: 50 nM

Structure (SMILES): Cc1cc(F)ccc1-c1cccn2nc(NC3CCc4c(cnn4C(C)C)C3)nc12 (centres undefined)
- IC50 [1]: 430 nM
